Reference: ChEMBL document CHEMBL5329174, “Discovery of benzoxazole-thiazolidinone hybrids as promising antibacterial agents against Staphylococcus aureus and Enterococcus species” (RSC Med Chem, 2023)
Converted amounts (≈) assume the structure as drawn.

Assays:
Escherichia coli = experiment: Antibacterial activity against Escherichia coli ATCC 25922 assessed as reduction in bacterial growth; format: functional
Summary of the method: (§1)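 CLSI broth microdilution in cation-supplemented Mueller–Hinton broth II; overnight starter cultures (37 °C, shaking, 18–24 h) adjusted by OD600 to ~10^6 CFU/mL. Compounds dosed from DMSO stocks (10 mg/mL stock) as two-fold dilutions, 64–0.5 mg/L. Plates held 37 °C, 18–24 h. MIC = lowest concentration without visible growth. Three independent runs, each in duplicate.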

Staphylococcus aureus [1] = experiment: Antibacterial activity against Staphylococcus aureus ATCC 29213 assessed as reduction in bacterial growth; format: functional; summary of the method: as §1
Klebsiella pneumoniae = experiment: Antibacterial activity against Klebsiella pneumoniae BAA-1705 assessed as reduction in bacterial growth; format: functional; summary of the method: as §1
Acinetobacter baumannii = experiment: Antibacterial activity against Acinetobacter baumannii BAA-1605 assessed as reduction in bacterial growth; format: functional; summary of the method: as §1
Pseudomonas aeruginosa = experiment: Antibacterial activity against Pseudomonas aeruginosa ATCC 27853 assessed as reduction in bacterial growth; format: functional; summary of the method: as §1
[2] = Cytotoxicity against african green monkey Vero cells assessed as reduction in cell viability incubated for 72 hrs by MTT assay; format: toxicity, cell-based; conditions: chlorocebus sabaeus
Summary of the method: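 Vero (ATCC CCL-81) cells seeded at ~10^3 per well, 37 °C, 5% CO2. After 24 h, compound added at 100–12.5 μg/mL for 72 h. MTT then given for 4 h at 37 °C, formazan dissolved in DMSO, absorbance read at 540 nm. CC50 taken as the concentration giving 50% viability loss; doxorubicin as positive control; triplicate.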

[3] = Selectivity index, ratio of CC50 for cytotoxicity against african green monkey Vero cells assessed as reduction in cell viability to MIC for antibacterial activity against Staphylococcus aureus ATCC 29213 assessed as reduction in bacterial growth; format: toxicity, cell-based; conditions: read-out: Selectivity Index
Staphylococcus aureus [4] = experiment: Antibacterial activity against methicilin-resistant Staphylococcus aureus NRS 100 assessed as reduction in bacterial growth; format: functional
Summary of the method: (§2)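 CLSI broth microdilution in cation-supplemented Mueller–Hinton broth II. Starter cultures were grown overnight at 37 °C with shaking from a single MHA colony, then diluted by OD600 to ~10^6 CFU/mL. Compounds came from 10 mg/mL DMSO stocks and were tested two-fold from 64 to 0.5 mg/L. Plates were incubated 37 °C for 18–24 h. MIC was taken as the lowest concentration with no visible growth. Three independent runs, each in duplicate.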

Staphylococcus aureus [5] = experiment: Antibacterial activity against methicilin-resistant Staphylococcus aureus NRS 119 assessed as reduction in bacterial growth; format: functional; summary of the method: as §2
Staphylococcus aureus [6] = experiment: Antibacterial activity against methicilin-resistant Staphylococcus aureus NRS 129 assessed as reduction in bacterial growth; format: functional; summary of the method: as §2
Staphylococcus aureus [7] = experiment: Antibacterial activity against methicilin-resistant Staphylococcus aureus NRS 186 assessed as reduction in bacterial growth; format: functional; summary of the method: as §2
Staphylococcus aureus [8] = experiment: Antibacterial activity against methicilin-resistant Staphylococcus aureus NRS 191 assessed as reduction in bacterial growth; format: functional; summary of the method: as §2
Staphylococcus aureus [9] = experiment: Antibacterial activity against methicilin-resistant Staphylococcus aureus NRS 192 assessed as reduction in bacterial growth; format: functional; summary of the method: as §2
Staphylococcus aureus [10] = experiment: Antibacterial activity against methicilin-resistant Staphylococcus aureus NRS 193 assessed as reduction in bacterial growth; format: functional; summary of the method: as §2
Staphylococcus aureus [11] = experiment: Antibacterial activity against methicilin-resistant Staphylococcus aureus NRS 194 assessed as reduction in bacterial growth; format: functional; summary of the method: as §2
Staphylococcus aureus [12] = experiment: Antibacterial activity against methicilin-resistant Staphylococcus aureus NRS 198 assessed as reduction in bacterial growth; format: functional; summary of the method: as §2
Staphylococcus aureus [13] = experiment: Antibacterial activity against vancomycin-resistant Staphylococcus aureus VRS 1 assessed as reduction in bacterial growth; format: functional; summary of the method: as §2
Staphylococcus aureus [14] = experiment: Antibacterial activity against vancomycin-resistant Staphylococcus aureus VRS 4 assessed as reduction in bacterial growth; format: functional; summary of the method: as §2
Staphylococcus aureus [15] = experiment: Antibacterial activity against vancomycin-resistant Staphylococcus aureus VRS 12 assessed as reduction in bacterial growth; format: functional; summary of the method: as §2
Enterococcus faecalis [16] = experiment: Antibacterial activity against vancomycin-susceptible Enterococcus faecalis NR 31884 assessed as inhibition of bacterial growth incubated for 18 to 24 hrs by broth microdilution assay; format: functional; conditions: time 18-24 hrs; summary of the method: as §1
Enterococcus faecalis [17] = experiment: Antibacterial activity against vancomycin-susceptible Enterococcus faecalis NR 31885 assessed as inhibition of bacterial growth incubated for 18 to 24 hrs by broth microdilution assay; format: functional; conditions: time 18-24 hrs; summary of the method: as §1
Enterococcus faecalis [18] = experiment: Antibacterial activity against vancomycin-susceptible Enterococcus faecalis NR 31886 assessed as inhibition of bacterial growth incubated for 18 to 24 hrs by broth microdilution assay; format: functional; conditions: time 18-24 hrs; summary of the method: as §1
Enterococcus faecalis [19] = experiment: Antibacterial activity against vancomycin-susceptible Enterococcus faecalis NR 31887 assessed as inhibition of bacterial growth incubated for 18 to 24 hrs by broth microdilution assay; format: functional; conditions: time 18-24 hrs; summary of the method: as §1
Enterococcus faecalis [20] = experiment: Antibacterial activity against vancomycin-susceptible Enterococcus faecalis NR 31888 assessed as inhibition of bacterial growth incubated for 18 to 24 hrs by broth microdilution assay; format: functional; conditions: time 18-24 hrs; summary of the method: as §1
Enterococcus faecium [21] = experiment: Antibacterial activity against vancomycin-resistant Enterococcus faecium NR 31903 assessed as inhibition of bacterial growth
Enterococcus faecium [22] = experiment: Antibacterial activity against vancomycin-resistant Enterococcus faecium NR 31909 assessed as inhibition of bacterial growth
Enterococcus faecium [23] = experiment: Antibacterial activity against vancomycin-resistant Enterococcus faecium NR 31912 assessed as inhibition of bacterial growth
Staphylococcus aureus [24] = experiment: Bactericidal activity against Staphylococcus aureus ATCC 29213 incubated for 24 hrs by time-kill assay; format: functional, organism-based
Summary of the method: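 Time-kill: S. aureus ATCC 29213 at ~10^6 CFU/mL in MHBII, exposed to 1× and 10× MIC, 37 °C with shaking for 24 h. Surviving CFU/mL plotted over time; mean of replicate experiments in duplicate.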

| SMILES | MIC (Escherichia coli) | MIC (Staphylococcus aureus [1]) | MIC (Klebsiella pneumoniae) | MIC (Acinetobacter baumannii) | MIC (Pseudomonas aeruginosa) | CC50 at 72 h [2] | selectivity ratio [3] | MIC (Staphylococcus aureus [4]) | MIC (Staphylococcus aureus [5]) | MIC (Staphylococcus aureus [6]) | MIC (Staphylococcus aureus [7]) | MIC (Staphylococcus aureus [8]) | MIC (Staphylococcus aureus [9]) | MIC (Staphylococcus aureus [10]) | MIC (Staphylococcus aureus [11]) | MIC (Staphylococcus aureus [12]) | MIC (Staphylococcus aureus [13]) | MIC (Staphylococcus aureus [14]) | MIC (Staphylococcus aureus [15]) | MIC (Enterococcus faecalis [16]) | other results |
| --- | --- | --- | --- | --- | --- | --- | --- | --- | --- | --- | --- | --- | --- | --- | --- | --- | --- | --- | --- | --- | --- |
| O=C1N/C(=N\c2nc3ccccc3o2)S/C1=C\c1ccc(O)cc1 | > 64 µg/mL | 2 µg/mL (≈ 5.93 µM) | > 64 µg/mL | > 64 µg/mL | > 64 µg/mL | > 40 µg/mL | > 20 | 1 µg/mL (≈ 2.96 µM) | 2 µg/mL (≈ 5.93 µM) | 2 µg/mL (≈ 5.93 µM) | 1 µg/mL (≈ 2.96 µM) | 2 µg/mL (≈ 5.93 µM) | 2 µg/mL (≈ 5.93 µM) | 2 µg/mL (≈ 5.93 µM) | 2 µg/mL (≈ 5.93 µM) | 2 µg/mL (≈ 5.93 µM) | 2 µg/mL (≈ 5.93 µM) | 2 µg/mL (≈ 5.93 µM) | 2 µg/mL (≈ 5.93 µM) | 16 µg/mL (≈ 47.4 µM) | MIC (Enterococcus faecalis [17]): 16 µg/mL (≈ 47.4 µM); MIC (Enterococcus faecalis [18]): 16 µg/mL (≈ 47.4 µM); MIC (Enterococcus faecalis [19]): 8 µg/mL (≈ 23.7 µM); MIC (Enterococcus faecalis [20]): 16 µg/mL (≈ 47.4 µM); MIC (Enterococcus faecium [21]): 4 µg/mL (≈ 11.9 µM); MIC (Enterococcus faecium [22]): 0.25 µg/mL (≈ 0.741 µM); MIC (Enterococcus faecium [23]): 0.25 µg/mL (≈ 0.741 µM) |
| O=C1N/C(=N\c2nc3ccccc3o2)S/C1=C\c1cc(Br)ccc1O | > 64 µg/mL | 1 µg/mL (≈ 2.4 µM) | > 64 µg/mL | > 64 µg/mL | > 64 µg/mL | > 20 µg/mL | > 20 | 0.5 µg/mL (≈ 1.2 µM) | 1 µg/mL (≈ 2.4 µM) | 0.5 µg/mL (≈ 1.2 µM) | 0.5 µg/mL (≈ 1.2 µM) | 0.5 µg/mL (≈ 1.2 µM) | 1 µg/mL (≈ 2.4 µM) | 1 µg/mL (≈ 2.4 µM) | 1 µg/mL (≈ 2.4 µM) | 1 µg/mL (≈ 2.4 µM) | 1 µg/mL (≈ 2.4 µM) | 1 µg/mL (≈ 2.4 µM) | 0.5 µg/mL (≈ 1.2 µM) | 4 µg/mL (≈ 9.61 µM) | MIC (Enterococcus faecalis [17]): 4 µg/mL (≈ 9.61 µM); MIC (Enterococcus faecalis [18]): 4 µg/mL (≈ 9.61 µM); MIC (Enterococcus faecalis [19]): 2 µg/mL (≈ 4.8 µM); MIC (Enterococcus faecalis [20]): 4 µg/mL (≈ 9.61 µM); Activity (Staphylococcus aureus [24]): Dose-Dependent Effect; MIC (Enterococcus faecium [21]): 1 µg/mL (≈ 2.4 µM); MIC (Enterococcus faecium [22]): 0.125 µg/mL (≈ 0.3 µM); MIC (Enterococcus faecium [23]): 0.125 µg/mL (≈ 0.3 µM) |
| O=C1N/C(=N\c2nc3ccccc3o2)S/C1=C\c1cc(Cl)ccc1O | > 64 µg/mL | 1 µg/mL (≈ 2.69 µM) | > 64 µg/mL | > 64 µg/mL | > 64 µg/mL | > 20 µg/mL | > 20 | 0.5 µg/mL (≈ 1.34 µM) | 1 µg/mL (≈ 2.69 µM) | 0.5 µg/mL (≈ 1.34 µM) | 0.5 µg/mL (≈ 1.34 µM) | 0.5 µg/mL (≈ 1.34 µM) | 1 µg/mL (≈ 2.69 µM) | 1 µg/mL (≈ 2.69 µM) | 1 µg/mL (≈ 2.69 µM) | 1 µg/mL (≈ 2.69 µM) | 1 µg/mL (≈ 2.69 µM) | 1 µg/mL (≈ 2.69 µM) | 0.5 µg/mL (≈ 1.34 µM) | 4 µg/mL (≈ 10.8 µM) | MIC (Enterococcus faecalis [17]): 4 µg/mL (≈ 10.8 µM); MIC (Enterococcus faecalis [18]): 4 µg/mL (≈ 10.8 µM); MIC (Enterococcus faecalis [19]): 2 µg/mL (≈ 5.38 µM); MIC (Enterococcus faecalis [20]): 4 µg/mL (≈ 10.8 µM); Activity (Staphylococcus aureus [24]): Dose-Dependent Effect; MIC (Enterococcus faecium [21]): 1 µg/mL (≈ 2.69 µM); MIC (Enterococcus faecium [22]): 0.125 µg/mL (≈ 0.336 µM); MIC (Enterococcus faecium [23]): 0.125 µg/mL (≈ 0.336 µM) |
| O=C1N/C(=N\c2nc3ccccc3o2)S/C1=C\c1cccc(O)c1 | > 64 µg/mL | 2 µg/mL (≈ 5.93 µM) | > 64 µg/mL | > 64 µg/mL | > 64 µg/mL | > 40 µg/mL | > 20 | 1 µg/mL (≈ 2.96 µM) | 2 µg/mL (≈ 5.93 µM) | 2 µg/mL (≈ 5.93 µM) | 1 µg/mL (≈ 2.96 µM) | 2 µg/mL (≈ 5.93 µM) | 2 µg/mL (≈ 5.93 µM) | 2 µg/mL (≈ 5.93 µM) | 2 µg/mL (≈ 5.93 µM) | 2 µg/mL (≈ 5.93 µM) | 2 µg/mL (≈ 5.93 µM) | 2 µg/mL (≈ 5.93 µM) | 2 µg/mL (≈ 5.93 µM) | 16 µg/mL (≈ 47.4 µM) | MIC (Enterococcus faecalis [17]): 16 µg/mL (≈ 47.4 µM); MIC (Enterococcus faecalis [18]): 16 µg/mL (≈ 47.4 µM); MIC (Enterococcus faecalis [19]): 8 µg/mL (≈ 23.7 µM); MIC (Enterococcus faecalis [20]): 16 µg/mL (≈ 47.4 µM); MIC (Enterococcus faecium [21]): 4 µg/mL (≈ 11.9 µM); MIC (Enterococcus faecium [22]): 0.25 µg/mL (≈ 0.741 µM); MIC (Enterococcus faecium [23]): 0.25 µg/mL (≈ 0.741 µM) |
